Hits are enriched below; roughly 3% of the tested compounds scored in any of these assays.
SENP8 block-1: SENP8 (human) protease inhibition. recombinant SENP8, Nedd8 substrate fluorescence. Q96LD8. actives 0.64% (n = 360,000). inhibition, % at 20 µM. AID 602440; in the data active = inhibition mostly above about 40%, no sharp cut-off; inactive = mostly below about 27%
Target sequence (Q96LD8 whole entry, looked up): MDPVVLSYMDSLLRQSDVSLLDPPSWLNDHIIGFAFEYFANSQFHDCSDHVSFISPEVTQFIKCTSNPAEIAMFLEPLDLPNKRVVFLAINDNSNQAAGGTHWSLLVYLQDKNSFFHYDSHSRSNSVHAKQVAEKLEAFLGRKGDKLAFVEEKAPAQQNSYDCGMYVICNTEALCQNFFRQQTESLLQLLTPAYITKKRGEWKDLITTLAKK
SENP8 block-2: blocks the human protease SENP8; Q96LD8; purified SENP8, Z-RLRGG-aminoluciferin cleavage, luminescence; inhibition, % at 10 µM; actives 1.2% (n = 330,000); in the data active = inhibition above about 50%
SENP6 block: blocks the human protease SENP6; Q9GZR1; Recombinant SENP6 catalytic domain, aminoluciferin luminescence; inhibition, % at 10 µM; actives 1.8% (n = 330,000);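 active = inhibition above about 50% at the single tested dose, limit read from the data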
SENP7 block: blocks the human protease SENP7; actives 1.5% (n = 330,000); recombinant SENP7, Z-RLRGG-aminoluciferin luminescence, 40 min; inhibition, % at 5 µM; AID 434973;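 active = inhibition above about 50% at the single test dose, limit read from the data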
Target sequence (Q9BQF6 706-1050 limits assumed): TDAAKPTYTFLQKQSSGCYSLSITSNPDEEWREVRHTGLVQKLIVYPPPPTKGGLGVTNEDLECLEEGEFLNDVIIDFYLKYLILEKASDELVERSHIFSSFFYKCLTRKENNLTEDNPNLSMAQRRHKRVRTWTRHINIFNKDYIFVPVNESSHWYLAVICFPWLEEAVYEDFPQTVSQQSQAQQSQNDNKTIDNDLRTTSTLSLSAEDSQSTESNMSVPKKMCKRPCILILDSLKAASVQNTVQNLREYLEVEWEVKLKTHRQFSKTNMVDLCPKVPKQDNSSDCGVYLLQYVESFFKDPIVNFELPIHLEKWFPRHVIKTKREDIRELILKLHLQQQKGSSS
UBC13 polyUb: blocks human UBC13 polyubiquitin chain formation; AID 485273; inhibition, % at 20 µM; actives 0.47% (n = 330,000); TR-FRET; in the data active = inhibition above about 45%, passing the limit was not always enough
Apaf-1 inh: inhibitors of human Apaf-1 apoptosome | O14727 | reconstituted apoptosome caspase-3 activity, DEVD-Rh110 fluorescence | AID 489030 | inhibition, % at 20 µM | actives 0.71% (n = 330,000); active = inhibition of at least 40% at 20 µM
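System – cell-free apoptosome with Apaf-1, procaspase-3 and caspase-9 · Buffer or medium – pH 7.5 Hepes buffer with CHAPS, BSA, DTT · Also added – cytochrome c with DEVD-Rh110 · Times – 30 min compound preincubation, 50 min activation, room temperature · Technique – Rh110 fluorescence intensity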
SENP8 conf: SENP8 (human) inhibition, single concentration confirmation; shares compounds with SENP8 block-1; purified SENP8, Nedd8-AMC/pro-Nedd8 cleavage fluorescence, 30 min; inhibition, % at 25 µM; actives 15% (n = 1,400); in the data active = inhibition mostly above about 39%, no sharp cut-off; inactive = mostly below about 34%
Numbers stand for hits; n = inactive; x = no result given.

SMILES	SENP8 block-1	SENP8 block-2	SENP6 block	SENP7 block	UBC13 polyUb	Apaf-1 inh	SENP8 conf
CC1CCCC(C)N1CCCNC(=O)c1ccc2c(c1)NC(=O)c1ccccc1S2 (centres undefined)	n	n	n	n	n	n	x
CCOc1ccc(S(=O)(=O)NCCC(=O)NCC(c2ccc(OC)cc2)N2CCOCC2)cc1 (centres undefined)	51.4	x	x	x	x	x	n
CC(C)(C)c1cc(C(=O)NNc2cccc(Cl)c2)n(Cc2ccccc2)n1	42.9	n	n	n	n	n	n
COC(=O)c1sc2nc(C)cc(C)c2c1N	n	n	n	n	n	n	x
O=C(Nc1ccccc1Cl)c1ccccc1Cl	n	n	n	n	n	n	x
Nc1ccc(Cc2ccc(N)c(O)c2)cc1O	47.6	x	x	x	x	x	n
CCCCc1ccc(NC(=S)Nc2ccc(Nc3ccc(OC)cc3)cc2)cc1	41.6	n	n	n	n	n	n
O=C1CCC[C@H]2c3[nH]c4ccccc4c3CCN12	67.8	n	n	n	n	n	n
CCc1nc2ccccc2c(=O)n1NC(=O)c1c(O)c2ccccc2[nH]c1=O	n	n	n	n	n	n	x
CC(C)=CCc1c2c(c3occ(-c4ccc(O)cc4)c(=O)c3c1O)C=CC(C)(C)O2	43.0	n	n	n	n	n	n
CC(C)(CN1CCCCC1)NS(=O)(=O)c1ccc(Cl)cc1	n	n	n	n	n	n	x
COc1c(O)cc2c(c1O)[C@@H]1O[C@H](CO)[C@@H](O)[C@H](O)C1OC2=O (some centres undefined)	43.2	n	n	n	n	n	n
Cc1cc(=O)oc(C)c1C(=O)Nc1cccc2ccccc12	42.6	n	n	n	n	n	n
COCCCN1C(=O)C(CC(=O)NC2CCCCC2)CC(C(=O)N2CCCCCC2)=C1C (centres undefined)	n	x	x	x	x	x	x
COc1ccc(S(=O)(=O)N2CCSC2c2ccc(OC)c(OC)c2)cc1 (centres undefined)	50	n	n	n	n	n	n
O=C1c2ccccc2C(=O)N1CCN1CCOCC1	n	n	n	n	n	n	x
COc1ccccc1CNC(=O)[C@H](C)NC(=O)C1CCN(C(=O)[C@@H](N)C(C)C)CC1	48.5	n	n	n	n	n	n
CCCN(CC(=O)Nc1ccccc1OC)C(=O)c1cccc(S(=O)(=O)NCc2ccccc2)c1	n	n	n	n	n	n	x
O=C1[C@H]2[C@H](C=CC[C@H]2C(=O)N2CCOCC2)CCN1Cc1ccccc1	n	n	n	n	n	n	x
COc1cccc(-c2nnc3sc(-c4ccccc4)nn23)c1	n	n	n	n	n	n	x
CC(=O)N1CCN(C(=O)c2cc(S(=O)(=O)N(C)c3ccc(F)cc3)ccc2Cl)CC1	n	n	n	n	n	n	x
c1ccc2sc(NCC3CCCO3)nc2c1 (centres undefined)	n	n	n	n	n	n	x
Cc1cccc(OCC(=O)N/N=C/c2cc([N+](=O)[O-])ccc2N2CCOCC2)c1	n	n	n	n	n	n	x
CCOC(=O)C1(C)C=C(Nc2ccc(O)cc2)C(=O)N1c1ccc(O)cc1 (centres undefined)	61.2	n	n	n	n	n	n
Cc1c(C#N)c(O)n(C)c(=O)c1N=Nc1ccc(S(N)(=O)=O)cc1	48.7	x	x	x	x	x	n
SMILES	SENP8 block-1	SENP8 block-2	SENP6 block	SENP7 block	UBC13 polyUb	Apaf-1 inh	SENP8 conf
Cc1ccccc1NNC(N)=S	50.6	n	n	n	n	n	n
COc1ccc(NC2c3ccccc3C(=O)N2c2cccnc2)cc1 (centres undefined)	n	n	n	n	n	n	x
COc1ccc(O[C@H]2C=C[C@@H](c3ccccc3)O[C@@H]2COC(=O)CC/C(C)=N/O[C@@H](C)c2cc(-c3c(C)cc(C)cc3C)no2)cc1	x	n	n	n	n	n	x
Fc1cccc2sc(Nc3nnc(-c4ccco4)o3)nc12	n	n	n	n	n	n	x
CC1=NN(c2ccc(Cl)c(C(=O)O)c2)C(=O)C1	70	n	n	n	n	n	n
Cc1onc(-c2ccccc2)c1C(=O)NCCc1ccc(Cl)cc1	51.0	n	n	n	n	n	n
COC(=O)c1sc(NC(=O)c2ccc([N+](=O)[O-])o2)c(C#N)c1C	42.1	n	n	n	n	n	n
CCCCn1c(N)c(N(C(=O)CSc2nnnn2-c2ccc(C)cc2)C2CCCC2)c(=O)[nH]c1=O	n	x	x	x	x	x	x
COC(=O)[C@]1(CC(C)C)N[C@H](c2ccc(-c3cccc(Cl)c3)cc2)[C@@H]2C(=O)N(C)C(=O)[C@@H]21	n	n	n	n	n	n	x
Cc1ccc(NS(=O)(=O)c2cccc(C(=O)N3CCCCC3)c2)cc1	n	n	n	n	n	n	x
O=C(c1ccccc1)c1ccccc1	61.2	n	n	n	n	n	n
COc1ccc(CNC(=O)[C@H](Cc2ccccc2)NC(=O)C2CCN(C(=O)[C@H](C)N)CC2)cc1	50.8	n	n	n	n	n	n
COC(=O)/C(=C/Nc1ccccc1)[N+](=O)[O-]	n	n	n	n	n	n	x
COc1ccc(S(=O)(=O)N2CCOCC2)cc1NC(=O)COC(=O)C1=COCCO1	41.4	n	n	n	n	n	n
CCNC(=O)C1(C)CCCN(Cc2ccc(Oc3ccccc3)cc2)C1 (centres undefined)	n	x	x	x	x	x	x
NC(=O)c1cc(S(=O)(=O)N2CC=C(c3ccccc3)CC2)cs1	n	n	n	n	n	n	x
C/C(=N\Nc1ccc(S(N)(=O)=O)cc1[N+](=O)[O-])c1ccco1	47.6	n	n	n	n	n	n
Nc1nonc1OCCN1CCN(c2ccc([N+](=O)[O-])c3cccnc23)CC1	47.4	n	n	n	n	n	n
C=CCc1ccc(OC)c(OC)c1	51.9	n	n	n	n	n	n
O=[N+]([O-])c1cc(C(F)(F)F)cc([N+](=O)[O-])c1NN=C1CCCCC1	42	n	n	n	n	n	n
N#CC1(CCCN2CCCCC2)c2ccccc2CCc2ccccc21	40.7	n	n	n	n	n	n
CCOc1ccc(CCNC(=O)C(C)n2nc(C)n3c(cc4occc43)c2=O)cc1OCC (centres undefined)	42	n	n	n	n	n	n
Cc1nn(Cc2ccc(Cl)c(Cl)c2)c(C)c1NC(=O)c1cn(-c2ccccc2)nc1-c1ccccc1	40.4	n	n	n	n	n	n
O=C(COC(=O)c1ccc([N+](=O)[O-])o1)NCc1ccc2c(c1)OCO2	41.2	n	n	n	n	n	76.1
C[C@@H]1CN([C@@H](C)CO)C(=O)c2cc(Br)cnc2O[C@H]1CN(C)C(=O)CCN1CCCCC1	n	x	x	x	x	x	x

Screening data deposited in PubChem by Sanford-Burnham Center for Chemical Genomics.
